Test results published in ChEMBL document CHEMBL1914368, “Imidazo[1,5-a]quinoxalines as irreversible BTK inhibitors for the treatment of rheumatoid arthritis” (Bioorg Med Chem Lett, 2011).

Experiments:
[1] = target: Receptor tyrosine-protein kinase erbB-4 (Homo sapiens, UniProt Q15303); test: Inhibition of ERBB4 relative to control
[2] = Inhibition of anti-IgM-stimulated human B cell proliferation assessed as [3H]thymidine incorporation preincubated for 30 mins measured after 3 days; assay type: functional, cell-based; details: Homo sapiens, B-cell; read-out: IC50
[3] = target: T1, Aryl hydrocarbon receptor (Mus musculus, UniProt P30561); test: Agonist activity at Ah receptor in genetically engineered mouse cells expressing firefly luciferase gene by CALUX transactivational assay; assay type: functional
T1 sequence (P30561 whole entry): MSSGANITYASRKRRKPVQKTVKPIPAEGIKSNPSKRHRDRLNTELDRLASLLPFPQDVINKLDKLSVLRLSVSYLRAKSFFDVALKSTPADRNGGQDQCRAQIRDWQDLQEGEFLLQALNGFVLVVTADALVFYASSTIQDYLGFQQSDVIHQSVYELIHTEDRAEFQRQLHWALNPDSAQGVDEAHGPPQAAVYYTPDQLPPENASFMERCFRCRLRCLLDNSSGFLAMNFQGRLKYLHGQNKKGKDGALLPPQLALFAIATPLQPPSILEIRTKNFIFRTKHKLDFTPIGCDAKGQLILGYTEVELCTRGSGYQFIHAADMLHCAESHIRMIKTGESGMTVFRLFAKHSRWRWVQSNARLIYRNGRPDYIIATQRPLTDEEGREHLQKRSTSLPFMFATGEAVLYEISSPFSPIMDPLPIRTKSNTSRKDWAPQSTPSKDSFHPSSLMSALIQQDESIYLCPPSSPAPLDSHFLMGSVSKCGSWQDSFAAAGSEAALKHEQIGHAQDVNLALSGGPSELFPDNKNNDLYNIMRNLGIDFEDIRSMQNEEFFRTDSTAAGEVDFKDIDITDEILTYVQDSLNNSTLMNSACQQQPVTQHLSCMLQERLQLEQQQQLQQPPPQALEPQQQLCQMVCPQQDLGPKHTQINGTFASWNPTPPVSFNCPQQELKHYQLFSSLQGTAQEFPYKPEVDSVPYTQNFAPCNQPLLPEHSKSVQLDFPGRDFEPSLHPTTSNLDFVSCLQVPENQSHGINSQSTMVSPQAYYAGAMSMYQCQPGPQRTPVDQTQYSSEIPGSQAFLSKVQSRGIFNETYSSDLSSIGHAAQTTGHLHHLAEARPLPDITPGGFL

[4] = target: Tyrosine-protein kinase Lck (Homo sapiens, UniProt P06239); test: Inhibition of C-terminal His6-tagged human full-length LCK expressed in Sf9 cells preincubated for 60 mins measured after 60 mins by TR-FRET Assay
Tyrosine-protein kinase Lck, sequence (P06239 whole entry): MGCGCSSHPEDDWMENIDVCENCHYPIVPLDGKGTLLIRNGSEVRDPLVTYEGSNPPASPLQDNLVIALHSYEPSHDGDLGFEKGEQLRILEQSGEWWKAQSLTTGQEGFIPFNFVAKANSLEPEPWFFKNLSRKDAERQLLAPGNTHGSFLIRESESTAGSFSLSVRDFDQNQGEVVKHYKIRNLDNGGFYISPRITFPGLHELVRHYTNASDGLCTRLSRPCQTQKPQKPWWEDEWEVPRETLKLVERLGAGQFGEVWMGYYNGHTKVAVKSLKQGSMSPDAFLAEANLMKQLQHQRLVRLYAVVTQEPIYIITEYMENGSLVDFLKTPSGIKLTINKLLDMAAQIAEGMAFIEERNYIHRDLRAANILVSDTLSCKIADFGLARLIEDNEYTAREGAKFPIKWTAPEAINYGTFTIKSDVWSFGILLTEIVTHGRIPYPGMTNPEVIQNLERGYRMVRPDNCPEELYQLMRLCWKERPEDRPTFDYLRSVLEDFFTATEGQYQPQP

[5] = target: T2, Tyrosine-protein kinase BTK (Homo sapiens, UniProt Q06187); test: Inhibition of BTK autophosphorylation at PY223 in human Ramos B cells after 20 mins by Western blot analysis; assay type: cell-based
T2 sequence (Q06187 whole entry): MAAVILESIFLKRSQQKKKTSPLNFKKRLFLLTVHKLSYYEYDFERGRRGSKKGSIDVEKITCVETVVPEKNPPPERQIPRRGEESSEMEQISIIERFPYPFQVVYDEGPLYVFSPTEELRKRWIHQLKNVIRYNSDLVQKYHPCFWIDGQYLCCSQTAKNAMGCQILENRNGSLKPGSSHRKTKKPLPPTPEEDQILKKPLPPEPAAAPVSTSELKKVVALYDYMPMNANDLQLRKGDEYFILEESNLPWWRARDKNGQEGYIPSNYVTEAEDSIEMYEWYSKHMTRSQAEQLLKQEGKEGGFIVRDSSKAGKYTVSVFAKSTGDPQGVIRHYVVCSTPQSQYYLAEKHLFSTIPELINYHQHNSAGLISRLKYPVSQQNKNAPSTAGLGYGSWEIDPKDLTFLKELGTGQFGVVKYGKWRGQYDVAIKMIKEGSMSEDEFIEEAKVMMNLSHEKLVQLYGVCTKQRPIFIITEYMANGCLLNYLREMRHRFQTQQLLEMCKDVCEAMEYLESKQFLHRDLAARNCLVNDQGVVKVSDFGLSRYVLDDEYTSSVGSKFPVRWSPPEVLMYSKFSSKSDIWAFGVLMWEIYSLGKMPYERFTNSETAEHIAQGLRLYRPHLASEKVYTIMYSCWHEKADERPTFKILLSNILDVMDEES

[6] = Half life in mouse at 2 mg/kg, iv; assay type: ADME, organism-based; parameters: dose 2 mg/kg, route intravenous; details: in vivo
[7] = Half life in mouse at 10 mg/kg, po; assay type: ADME, organism-based; parameters: dose 10 mg/kg, route oral; details: in vivo
[8] = Volume of distribution at steady state in mouse at 2 mg/kg, iv; assay type: ADME, organism-based; parameters: dose 2 mg/kg, route intravenous; details: in vivo, read-out: Vdss
In short: (§1)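 Mouse pharmacokinetics from single dosing at 2 mg/kg iv and 10 mg/kg po. The study derived AUC, T1/2, clearance, Vss, Tmax, Cmax and oral bioavailability (%F) from the paired iv and po arms.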

[9] = Tmax in mouse at 10 mg/kg, po; assay type: ADME, organism-based; parameters: dose 10 mg/kg, route oral; details: in vivo; in short: as §1
[10] = Cmax in mouse at 10 mg/kg, po; assay type: ADME, organism-based; parameters: dose 10 mg/kg, route oral; details: in vivo
[11] = Oral bioavailability in mouse at 10 mg/kg; assay type: ADME, organism-based; details: in vivo; in short: as §1
[12] = target: Cytoplasmic tyrosine-protein kinase BMX (Homo sapiens) (UniProt P51813); test: Inhibition of BMX relative to control; details: concentration not given here
Cytoplasmic tyrosine-protein kinase BMX (Homo sapiens), sequence (P51813 whole entry): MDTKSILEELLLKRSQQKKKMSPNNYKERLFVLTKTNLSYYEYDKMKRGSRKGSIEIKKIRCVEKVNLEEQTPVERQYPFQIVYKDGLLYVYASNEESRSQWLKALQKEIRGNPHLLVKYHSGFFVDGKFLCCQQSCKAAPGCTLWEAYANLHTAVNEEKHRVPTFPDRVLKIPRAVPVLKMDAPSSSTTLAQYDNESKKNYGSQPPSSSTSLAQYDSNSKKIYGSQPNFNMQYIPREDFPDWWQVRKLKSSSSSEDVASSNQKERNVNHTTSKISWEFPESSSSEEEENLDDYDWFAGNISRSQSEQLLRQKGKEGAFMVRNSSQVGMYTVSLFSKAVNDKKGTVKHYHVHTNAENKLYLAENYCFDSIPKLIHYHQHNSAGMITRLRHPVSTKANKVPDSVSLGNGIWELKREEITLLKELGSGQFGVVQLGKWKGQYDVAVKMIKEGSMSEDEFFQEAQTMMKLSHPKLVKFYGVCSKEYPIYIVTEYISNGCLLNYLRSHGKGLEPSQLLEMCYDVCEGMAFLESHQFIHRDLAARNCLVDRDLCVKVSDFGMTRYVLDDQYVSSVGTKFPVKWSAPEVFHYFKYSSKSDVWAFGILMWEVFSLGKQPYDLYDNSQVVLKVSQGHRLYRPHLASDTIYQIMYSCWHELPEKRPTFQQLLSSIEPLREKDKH

[13] = target: Serine/threonine-protein kinase B-raf (Homo sapiens) (UniProt P15056); test: Inhibition of B-Raf relative to control; details: concentration not given here
Serine/threonine-protein kinase B-raf (Homo sapiens), sequence (P15056 whole entry): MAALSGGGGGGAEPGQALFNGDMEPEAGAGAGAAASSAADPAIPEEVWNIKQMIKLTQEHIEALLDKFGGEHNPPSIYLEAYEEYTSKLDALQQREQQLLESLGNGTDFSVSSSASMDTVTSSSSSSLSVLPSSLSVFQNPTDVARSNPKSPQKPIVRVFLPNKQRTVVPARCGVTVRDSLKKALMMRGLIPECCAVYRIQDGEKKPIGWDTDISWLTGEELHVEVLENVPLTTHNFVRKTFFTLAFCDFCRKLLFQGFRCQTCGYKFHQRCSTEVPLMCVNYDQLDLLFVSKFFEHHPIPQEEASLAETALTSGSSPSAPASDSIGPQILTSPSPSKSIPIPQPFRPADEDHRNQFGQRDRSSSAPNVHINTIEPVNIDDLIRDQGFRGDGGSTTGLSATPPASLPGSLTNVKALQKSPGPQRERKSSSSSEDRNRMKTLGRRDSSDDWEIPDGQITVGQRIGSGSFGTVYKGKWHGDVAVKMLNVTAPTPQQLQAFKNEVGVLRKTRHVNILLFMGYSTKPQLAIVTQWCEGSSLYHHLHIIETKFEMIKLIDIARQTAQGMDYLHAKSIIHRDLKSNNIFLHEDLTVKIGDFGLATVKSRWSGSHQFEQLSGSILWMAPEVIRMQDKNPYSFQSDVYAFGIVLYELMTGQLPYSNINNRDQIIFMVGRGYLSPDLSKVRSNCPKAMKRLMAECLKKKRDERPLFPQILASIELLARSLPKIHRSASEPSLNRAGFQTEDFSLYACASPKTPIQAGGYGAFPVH

[14] = target: T2, Tyrosine-protein kinase BTK; test: Inhibition of BTK relative to control
[15] = target: Tyrosine-protein kinase CSK (Homo sapiens) (UniProt P41240); test: Inhibition of CSK relative to control; details: concentration not given here
[16] = target: Ephrin type-A receptor 8 (Homo sapiens) (UniProt P29322); test: (§2) Inhibition of EPHA8 relative to control; details: concentration not given here
Ephrin type-A receptor 8 = Ephrin type-A receptor 8 (Homo sapiens, UniProt P29322); test: as §2
[17] = target: Vascular endothelial growth factor receptor 3 (Homo sapiens) (UniProt P35916); test: Inhibition of FLT4 relative to control; details: concentration not given here
[18] = target: Serine/threonine-protein kinase mTOR (Homo sapiens) (UniProt P42345); test: Inhibition of FRAP1 relative to control; details: concentration not given here
[19] = target: Tyrosine-protein kinase Fyn (Homo sapiens, UniProt P06241); test: Inhibition of FYN relative to control
[20] = target: Glycogen synthase kinase-3 alpha (Homo sapiens) (UniProt P49840); test: Inhibition of GSK3A relative to control; details: concentration not given here
[21] = target: Interleukin-1 receptor-associated kinase 4 (Homo sapiens) (UniProt Q9NWZ3); test: Inhibition of IRAK4 relative to control; details: concentration not given here
Interleukin-1 receptor-associated kinase 4 (Homo sapiens), sequence (Q9NWZ3 whole entry): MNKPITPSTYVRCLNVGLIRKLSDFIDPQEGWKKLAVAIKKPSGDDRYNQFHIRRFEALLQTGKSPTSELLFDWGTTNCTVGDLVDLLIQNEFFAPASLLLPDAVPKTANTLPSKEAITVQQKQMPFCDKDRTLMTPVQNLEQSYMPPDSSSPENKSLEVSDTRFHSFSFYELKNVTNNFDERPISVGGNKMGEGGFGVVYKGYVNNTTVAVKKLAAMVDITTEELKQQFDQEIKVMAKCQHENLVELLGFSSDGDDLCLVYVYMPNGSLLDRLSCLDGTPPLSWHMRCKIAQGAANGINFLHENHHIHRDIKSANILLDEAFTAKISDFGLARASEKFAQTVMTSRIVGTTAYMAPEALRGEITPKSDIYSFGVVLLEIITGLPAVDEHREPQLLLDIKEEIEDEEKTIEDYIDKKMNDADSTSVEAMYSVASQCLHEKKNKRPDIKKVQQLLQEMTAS

[22] = target: Tyrosine-protein kinase ITK/TSK (Homo sapiens) (UniProt Q08881); test: Inhibition of ITK relative to control; details: concentration not given here
[23] = target: Tyrosine-protein kinase JAK3 (Homo sapiens) (UniProt P52333); test: Inhibition of JAK3 relative to control; details: concentration not given here
[24] = target: Vascular endothelial growth factor receptor 2 (Homo sapiens) (UniProt P35968); test: Inhibition of KDR relative to control; details: concentration not given here
[25] = target: Mitogen-activated protein kinase 1 (Homo sapiens) (UniProt P28482); test: Inhibition of MAPK1 relative to control; details: concentration not given here
[26] = target: Mitogen-activated protein kinase 3 (Homo sapiens) (UniProt P27361); test: Inhibition of MAPK3 relative to control; details: concentration not given here
Mitogen-activated protein kinase 3 (Homo sapiens), sequence (P27361 whole entry): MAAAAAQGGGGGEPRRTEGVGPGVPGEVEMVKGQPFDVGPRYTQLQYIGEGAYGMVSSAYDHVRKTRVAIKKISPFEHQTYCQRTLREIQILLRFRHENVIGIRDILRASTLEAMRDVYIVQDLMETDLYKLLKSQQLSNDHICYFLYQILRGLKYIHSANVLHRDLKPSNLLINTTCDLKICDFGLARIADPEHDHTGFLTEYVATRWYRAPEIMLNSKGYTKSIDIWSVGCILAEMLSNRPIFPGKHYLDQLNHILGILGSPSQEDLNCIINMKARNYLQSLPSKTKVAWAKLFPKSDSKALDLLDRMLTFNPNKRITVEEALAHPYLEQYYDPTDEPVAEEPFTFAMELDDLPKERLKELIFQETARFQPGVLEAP

[27] = target: Mitogen-activated protein kinase 8 (Homo sapiens) (UniProt P45983); test: Inhibition of MAPK8 relative to control; details: concentration not given here
[28] = test system: Hepatocyte growth factor receptor (Homo sapiens), P08581 [M1250T]; test: Inhibition of MET M1250T mutant relative to control; details: concentration not given here
[29] = target: Phosphatidylinositol 4-phosphate 3-kinase C2 domain-containing subunit beta (Homo sapiens) (UniProt O00750); test: Inhibition of PI3K-C2 beta relative to control; details: concentration not given here
[30] = target: cAMP-dependent protein kinase catalytic subunit alpha (Homo sapiens) (UniProt P17612); test: Inhibition of PRKACA relative to control; details: concentration not given here
[31] = target: Ribosomal protein S6 kinase alpha-1 (Homo sapiens) (UniProt Q15418); test: Inhibition of RSK1 relative to control; details: concentration not given here
Ribosomal protein S6 kinase alpha-1 (Homo sapiens), sequence (Q15418 whole entry): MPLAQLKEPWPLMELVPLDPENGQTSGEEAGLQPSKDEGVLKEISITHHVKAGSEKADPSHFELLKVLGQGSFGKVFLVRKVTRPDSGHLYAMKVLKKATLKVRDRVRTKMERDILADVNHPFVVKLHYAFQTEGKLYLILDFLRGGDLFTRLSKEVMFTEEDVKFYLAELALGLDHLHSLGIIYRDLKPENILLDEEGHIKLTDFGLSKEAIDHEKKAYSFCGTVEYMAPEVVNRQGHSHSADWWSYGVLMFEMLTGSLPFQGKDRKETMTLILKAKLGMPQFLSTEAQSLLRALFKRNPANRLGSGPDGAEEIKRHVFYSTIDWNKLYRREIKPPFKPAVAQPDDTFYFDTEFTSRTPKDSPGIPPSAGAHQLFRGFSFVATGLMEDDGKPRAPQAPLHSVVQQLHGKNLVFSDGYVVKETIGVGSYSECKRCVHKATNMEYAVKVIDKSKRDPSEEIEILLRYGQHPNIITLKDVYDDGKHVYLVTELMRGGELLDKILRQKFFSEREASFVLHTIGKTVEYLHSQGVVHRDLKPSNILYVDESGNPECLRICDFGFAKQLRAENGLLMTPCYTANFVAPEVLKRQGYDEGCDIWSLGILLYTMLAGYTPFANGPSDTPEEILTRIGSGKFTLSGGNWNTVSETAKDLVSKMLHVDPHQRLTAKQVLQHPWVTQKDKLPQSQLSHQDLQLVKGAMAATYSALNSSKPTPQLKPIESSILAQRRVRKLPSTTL

[32] = target: Proto-oncogene tyrosine-protein kinase Src (Homo sapiens, UniProt P12931); test: Inhibition of SRC relative to control; details: concentration not given here
Proto-oncogene tyrosine-protein kinase Src, sequence (P12931 2-536 limits assumed): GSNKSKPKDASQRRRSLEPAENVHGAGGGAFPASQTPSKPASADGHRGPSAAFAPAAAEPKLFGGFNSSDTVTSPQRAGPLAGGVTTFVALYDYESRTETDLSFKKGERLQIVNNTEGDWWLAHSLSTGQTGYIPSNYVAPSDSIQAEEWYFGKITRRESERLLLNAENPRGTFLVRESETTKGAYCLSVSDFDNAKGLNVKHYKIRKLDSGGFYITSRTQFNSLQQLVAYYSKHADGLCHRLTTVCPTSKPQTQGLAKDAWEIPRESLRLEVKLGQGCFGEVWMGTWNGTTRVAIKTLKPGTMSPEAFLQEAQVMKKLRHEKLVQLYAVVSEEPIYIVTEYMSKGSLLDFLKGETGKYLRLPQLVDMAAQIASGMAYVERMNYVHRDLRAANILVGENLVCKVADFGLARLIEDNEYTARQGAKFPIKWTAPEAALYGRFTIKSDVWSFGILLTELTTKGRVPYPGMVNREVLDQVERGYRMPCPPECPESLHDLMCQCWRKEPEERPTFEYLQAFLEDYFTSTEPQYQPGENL

[33] = target: Tyrosine-protein kinase SYK (Homo sapiens) (UniProt P43405); test: Inhibition of SYK relative to control; details: concentration not given here
[34] = target: Serine/threonine-protein kinase TBK1 (Homo sapiens) (UniProt Q9UHD2); test: Inhibition of TBK1 relative to control; details: concentration not given here
[35] = target: Angiopoietin-1 receptor (Homo sapiens) (UniProt Q02763); test: Inhibition of TEK relative to control; details: concentration not given here

With `Cc1ccccc1Nc1nc2cc(F)c(N(C)C(=O)/C=C/CN(C)C)cc2n2cncc12` the IC50 [1] was 43.7 nM, the IC50 [2] was 3.41 nM and the EC50 [3] was over 10000 nM. For the same compound, the IC50 [4] was 755 nM, the IC50 [5] was 48 nM and the half-life [6] was 1.5 h. For the same compound, the half-life [7] was 2 h, the Vd [8] was 6.2 L/kg and the Tmax [9] was 3 h. The Cmax [10] was 220 ng/mL, the bioavailability [11] was 34% and the inhibition [12] was 100%. It also gave an inhibition [13] of 19%, an IC50 [14] of 3.31 nM and an inhibition [15] of 15%. The inhibition [16] was 54%, the IC50 (Ephrin type-A receptor 8) was 434 nM and the inhibition [17] was 6%. It also gave an inhibition [18] of 0%, an IC50 [19] of 892 nM and an inhibition ([19]; concentration not given here) of 40%. For the same compound, the inhibition [20] was 8%, the inhibition [21] was 10% and the inhibition [22] was 5%. For the same compound, the inhibition [23] was -4%, the inhibition [24] was 7% and the inhibition [25] was -4%. It also gave an inhibition [26] of 1%, an inhibition [27] of -3% and an inhibition [28] of 5%. For the same compound, the inhibition [29] was 11%, the inhibition [30] was 11% and the inhibition [31] was 0%. The inhibition [32] was 43%, the inhibition [33] was 0% and the inhibition [34] was -5%. For the same compound, the inhibition [35] was 13%.
